The source made the active and inactive calls. The calls are words filed in the database; no cut-off is given here.
Columns and labels:
Beta-secretase 1 [1] = target: T1, Beta-secretase 1 (Homo sapiens, UniProt P56817); assay: Inhibition of BACE1 in HEK293 cells transfected with human betaAPP695 mutant assessed as inhibition of amyloid beta (1 to 40) production after 24 hrs by ELISA; type: cell-based
Summary of the method: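 HEK293 cells stably carrying APP695 with Swedish double mutation, grown in DMEM plus 10% heat-inactivated FBS. Compounds added at seeding at several concentrations, 24 h at 37 °C, 5% CO2. Secreted Aβ1-40 in conditioned medium quantified by colorimetric sandwich ELISA.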

Beta-secretase 1 [2] = target: T1, Beta-secretase 1; assay: Inhibition of human recombinant C-terminal histidine-tagged BACE1 expressed in baculovirus-infected insect cells by FRET assay
PC-12 = assay: Cell protective activity against H2O2-induced cell injury in rat PC12 cells assessed as cell viability at 1 to 10 uM pretreated for 2 hrs measured after 24 hrs by MTT assay; type: functional, cell-based
Summary of the method: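 PC12 cells seeded at 1 × 10^5 cells per mL in DMEM with 10% heat-inactivated bovine calf serum, used 24 h later. Compounds dissolved in 2% DMSO then diluted in PBS; 2 h pretreatment, H2O2 for 30 min, then fresh phenol red-free DMEM. Viability by MTT reduction 24 h later, absorbance 570 and 630 nm. Means ± SD, one-way ANOVA with Duncan's test.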

Mus musculus [3] = assay: Decrease in amyloid beta (1 to 40) production in transgenic mouse transfected with human APP695 Swedish double mutant at 8 nmol, intracerebroventricularly after 4 hrs by ELISA relative to control; type: functional; set-up: scale not given: the % may be the effect or the level left
Summary of the method: (§1)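 The vehicle control was distilled H2O. After 4 h, hemispheres were isolated on ice and Aβ1-40 was measured by colorimetric human Aβ1-40 ELISA against vehicle-treated mice. Data are means ± SD; independent t-test.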

Mus musculus [4] = assay: Decrease in amyloid beta (1 to 40) production in transgenic mouse transfected with human APP695 Swedish double mutant at 10 nmol, intracerebroventricularly after 4 hrs by ELISA relative to control; type: functional; set-up: scale not given: the % may be the effect or the level left; summary of the method: as §1

T1 sequence (P56817 whole entry): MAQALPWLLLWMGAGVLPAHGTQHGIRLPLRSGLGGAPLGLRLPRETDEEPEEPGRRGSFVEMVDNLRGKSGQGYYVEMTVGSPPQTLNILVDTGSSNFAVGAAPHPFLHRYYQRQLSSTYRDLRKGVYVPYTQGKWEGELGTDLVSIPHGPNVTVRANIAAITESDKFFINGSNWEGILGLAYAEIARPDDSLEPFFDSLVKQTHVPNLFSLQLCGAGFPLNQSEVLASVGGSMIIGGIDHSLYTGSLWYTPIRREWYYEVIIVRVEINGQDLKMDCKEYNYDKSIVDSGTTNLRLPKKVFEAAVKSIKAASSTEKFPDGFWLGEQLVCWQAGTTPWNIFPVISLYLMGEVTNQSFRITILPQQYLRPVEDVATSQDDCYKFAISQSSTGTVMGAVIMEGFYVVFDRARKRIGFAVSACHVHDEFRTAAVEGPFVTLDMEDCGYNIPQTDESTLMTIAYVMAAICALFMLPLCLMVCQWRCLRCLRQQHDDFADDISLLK

Structure (SMILES) | IC50 (Beta-secretase 1 [1]) | IC50 (Beta-secretase 1 [2]) | also measured
C[C@@H](NC(=O)c1cccc(C(=O)N[C@@H](Cc2ccccc2)[C@H](O)CNCCC2CCN(Cc3ccccc3)CC2)c1)c1ccccc1 | < 1 µM | – | –
CC(C)C[C@H](NC(=O)c1cc(C(=O)N[C@H](C)c2ccc(F)cc2)cc(N(C)S(C)(=O)=O)c1)[C@@H](O)C[C@@H](C)C(=O)NCC1CCN(Cc2ccccc2)CC1 | < 1 µM | 0.616 µM | –
C[C@@H](NC(=O)c1cc(C(=O)N[C@H](CO)Cc2ccccc2)cc(N(C)S(C)(=O)=O)c1)c1ccc(F)cc1 | < 1 µM | 0.462 µM | –
C[C@@H](NC(=O)c1cc(C(=O)N[C@@H](Cc2ccccc2)C(O)C(=O)NC2CCN(Cc3ccccc3)CC2)cc(N(C)S(C)(=O)=O)c1)c1ccccc1 (mixture of isomers) | < 1 µM | – | –
C[C@@H](NC(=O)c1cc(C(=O)N[C@@H](Cc2ccccc2)C(O)C(=O)NCC2CCN(Cc3ccccc3)CC2)cc(N(C)S(C)(=O)=O)c1)c1ccccc1 (mixture of isomers) | < 1 µM | – | –
CC(C)C[C@H](NC(=O)c1cc(C(=O)N[C@H](C)c2ccccc2)cc(N(C)S(C)(=O)=O)c1)[C@@H](O)C[C@@H](C)C(=O)NN1CCN(Cc2ccccc2)CC1 | < 1 µM | – | –
C[C@@H](NC(=O)c1cc(C(=O)N[C@@H](Cc2ccccc2)C(O)C(=O)NC2CCN(Cc3ccccc3)CC2)cc(N(C)S(C)(=O)=O)c1)c1ccc(F)cc1 (mixture of isomers) | < 1 µM | – | –
CC(C)C[C@H](NC(=O)c1cc(C(=O)N[C@H](C)c2ccc(F)cc2)cc(N(C)S(C)(=O)=O)c1)[C@@H](O)C[C@@H](C)C(=O)NC1CCN(Cc2ccccc2)CC1 | < 1 µM | 1.5 µM | –
CC(C)C[C@H](NC(=O)c1cc(C(=O)N[C@H](C)c2ccc(F)cc2)cc(N(C)S(C)(=O)=O)c1)[C@@H](O)C[C@@H](C)C(=O)NCCC1CCN(Cc2ccccc2)CC1 | < 1 µM | 1.34 µM | –
C[C@@H](NC(=O)c1cc(C(=O)N[C@@H](Cc2ccccc2)C(O)C(=O)NCCC2CCN(Cc3ccccc3)CC2)cc(N(C)S(C)(=O)=O)c1)c1ccccc1 (mixture of isomers) | < 1 µM | – | –
C[C@@H](NC(=O)c1cc(C(=O)N[C@@H](Cc2ccccc2)[C@H](O)CNCCC2CCN(Cc3ccccc3)CC2)cc([N+](=O)[O-])c1)c1ccc(F)cc1 | < 1 µM | 2.68 µM | –
CCCN(CCC)C(=O)c1cc(C(=O)N[C@@H](Cc2ccccc2)C(O)C(=O)NC2CCN(Cc3ccccc3)CC2)cc([N+](=O)[O-])c1 (mixture of isomers) | < 1 µM | – | –
C[C@@H](NC(=O)c1cc(C(=O)N[C@@H](Cc2ccccc2)[C@H](O)CNCCC2CCN(Cc3ccccc3)CC2)cc(N(C)S(C)(=O)=O)c1)c1ccccc1 | 0.0987 µM | 0.567 µM | Activity (PC-12): Active; Activity (Mus musculus [3]): 29%
C[C@@H](NC(=O)c1cc(C(=O)N[C@@H](Cc2ccccc2)[C@H](O)CNCCC2CCN(Cc3ccccc3)CC2)cc(N(C)S(C)(=O)=O)c1)c1ccc(F)cc1 | < 1 µM | 0.222 µM | –
C[C@@H](NC(=O)c1cc(C(=O)N[C@@H](Cc2ccccc2)[C@H](O)CNCCC2CCN(Cc3ccccc3)CC2)cc([N+](=O)[O-])c1)c1ccccc1 | < 1 µM | 7.02 µM | –
C[C@@H](NC(=O)c1cc(C(=O)N[C@@H](Cc2ccccc2)[C@H](O)CNC2CCN(Cc3ccccc3)CC2)cc(N(C)S(C)(=O)=O)c1)c1ccc(F)cc1 | < 1 µM | 0.771 µM | –
CCCN(CCC)C(=O)c1cccc(C(=O)N[C@@H](Cc2ccccc2)[C@H](O)CNCCC2CCN(Cc3ccccc3)CC2)c1 | < 1 µM | – | –
C[C@@H](NC(=O)c1cc(C(=O)N[C@@H](Cc2ccccc2)[C@H](O)CNCC2CCN(Cc3ccccc3)CC2)cc(N(C)S(C)(=O)=O)c1)c1ccc(F)cc1 | < 1 µM | 3.23 µM | –
CCCN(CCC)C(=O)c1cc(C(=O)N[C@@H](Cc2ccccc2)[C@H](O)CNCCC2CCN(Cc3ccccc3)CC2)cc(N(C)S(C)(=O)=O)c1 | < 1 µM | 2.39 µM | –
C[C@@H](NC(=O)c1cccc(C(=O)N[C@@H](Cc2ccccc2)[C@H](O)CNCCC2CCN(Cc3ccccc3)CC2)c1)c1ccc(F)cc1 | < 1 µM | – | –
CC(C)C[C@H](NC(=O)c1cc(C(=O)N[C@H](C)c2ccccc2)cc(N(C)S(C)(=O)=O)c1)[C@@H](O)C[C@@H](C)C(=O)NC1CCN(Cc2ccccc2)CC1 | < 1 µM | 1.54 µM | –
C[C@@H](NC(=O)c1cc(C(=O)N[C@@H](Cc2ccccc2)C(O)C(=O)NCC2CCN(Cc3ccccc3)CC2)cc(N(C)S(C)(=O)=O)c1)c1ccc(F)cc1 (mixture of isomers) | < 1 µM | – | –
C[C@@H](NC(=O)c1cc(C(=O)N[C@@H](Cc2ccccc2)[C@H](O)CNCC2CCN(Cc3ccccc3)CC2)cc(N(C)S(C)(=O)=O)c1)c1ccccc1 | < 1 µM | 4 µM | –
CC(C)C[C@H](NC(=O)c1cc(C(=O)N[C@H](C)c2ccc(F)cc2)cc(N(C)S(C)(=O)=O)c1)[C@@H](O)C[C@@H](C)C(=O)NN1CCN(Cc2ccccc2)CC1 | < 1 µM | – | –
C[C@@H](NC(=O)c1cc(C(=O)N[C@@H](Cc2ccccc2)C(O)C(=O)NCCC2CCN(Cc3ccccc3)CC2)cc(N(C)S(C)(=O)=O)c1)c1ccc(F)cc1 (mixture of isomers) | < 1 µM | – | –
CCCN(CCC)C(=O)c1cc(C(=O)N[C@@H](Cc2ccccc2)C(O)C(=O)NCCC2CCN(Cc3ccccc3)CC2)cc([N+](=O)[O-])c1 (mixture of isomers) | < 1 µM | – | –
CCCN(CCC)C(=O)c1cc(C(=O)N[C@@H](Cc2ccccc2)C(O)C(=O)NCC2CCN(Cc3ccccc3)CC2)cc([N+](=O)[O-])c1 (mixture of isomers) | < 1 µM | – | –
C[C@@H](NC(=O)c1cc(C(=O)N[C@@H](Cc2ccccc2)[C@H](O)CNC2CCN(Cc3ccccc3)CC2)cc(N(C)S(C)(=O)=O)c1)c1ccccc1 | 0.0546 µM | 0.511 µM | Activity (Mus musculus [4]): 23%; Activity (PC-12): Active
CCCN(CCC)C(=O)c1cc(C(=O)N[C@@H](Cc2ccccc2)[C@H](O)CNCCC2CCN(Cc3ccccc3)CC2)cc([N+](=O)[O-])c1 | < 1 µM | – | –

— ChEMBL document CHEMBL1152701, “Design, synthesis and biological evaluation of novel dual inhibitors of acetylcholinesterase and beta-secretase” (Bioorg Med Chem, 2009)
